≈ marks a conversion by molar mass, not a printed value.
Legend:
Staphylococcus aureus [1] = experiment: Antibacterial activity against glycopeptide intermediate resistant Staphylococcus aureus 3798 strain; assay type: functional
Procedure, shortened: (§1)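 MIC by broth microdilution in Mueller Hinton broth following NCCLS procedures. Compounds were dissolved in 10% DMSO in water, then diluted in broth. Final DMSO was 1.28% at 128 µg/mL antibiotic down to 0.0013% at 0.13 µg/mL. Repeat determinations were usually identical and always within 2-fold.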

[2] = test system: Staphylococcus epidermidis; experiment: Antibacterial activity against Staphylococcus epidermis 533 strain; assay type: functional
Enterococcus faecalis [3] = experiment: Antibacterial activity against glycopeptide resistant Enterococcus faecalis 560 strain; assay type: functional; procedure, shortened: as §1
Enterococcus faecalis [4] = experiment: Antibacterial activity against glycopeptide susceptible Enterococcus faecalis 559 strain; assay type: functional
Procedure, shortened: (§2)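 MIC by broth microdilution in Mueller Hinton broth following NCCLS procedures. Compounds dissolved in 10% DMSO in water, then diluted in broth; test range 128 to 0.13 µg/mL, final DMSO 1.28% to 0.0013% accordingly. Repeat determinations usually identical and always within 2-fold. Strain 533 is a clinical isolate; strain 602 is a clinical S. haemoliticus isolate.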

Enterococcus faecium [5] = experiment: Antibacterial activity against glycopeptide resistant Enterococcus faecium 569 strain; assay type: functional; procedure, shortened: as §1
Enterococcus faecium [6] = experiment: Antibacterial activity against glycopeptide susceptible Enterococcus faecium 568 strain; assay type: functional; procedure, shortened: as §2
[7] = test system: Staphylococcus haemolyticus; experiment: Antibacterial activity against Staphylococcus haemolyticus 602 strain
Staphylococcus aureus [8] = experiment: Antibacterial activity against glycopeptide intermediate resistant Staphylococcus aureus 3797 strain; assay type: functional; procedure, shortened: as §1

Row | SMILES | MIC (Staphylococcus aureus [1]) | MIC [2] | MIC (Enterococcus faecalis [3]) | MIC (Enterococcus faecalis [4]) | MIC (Enterococcus faecium [5]) | MIC (Enterococcus faecium [6]) | MIC [7] | MIC (Staphylococcus aureus [8])
1 | CN[C@H](CC(C)C)C(=O)N[C@H]1C(=O)N[C@@H](CC(N)=O)C(=O)N[C@H]2C(=O)N[C@H]3C(=O)N[C@H](C(=O)N[C@H](C(=O)O)c4cc(O)cc(O)c4-c4cc3ccc4O)[C@H](O[C@@H]3C[C@@](C)(N)[C@H](O)[C@@H](C)O3)c3ccc(cc3)Oc3cc2cc(c3O[C@H]2O[C@@H](CO)[C@H](O)[C@@H](O)[C@@H]2O[C@H]2C[C@](C)(N)[C@@H](O)[C@H](C)O2)Oc2ccc(cc2Cl)[C@H]1O [EREMOMYCIN] | 8 µg/mL (≈ 5.13 µM) | 0.25 µg/mL (≈ 0.16 µM) | > 128 µg/mL | 0.25 µg/mL (≈ 0.16 µM) | > 128 µg/mL | 0.25 µg/mL (≈ 0.16 µM) | 0.25 µg/mL (≈ 0.16 µM) | 8 µg/mL (≈ 5.13 µM)
2 | N[C@H]1C(=O)N[C@@H]2Cc3ccc(c(Cl)c3)Oc3cc4cc(c3O)Oc3ccc(cc3Cl)[C@@H](O)[C@@H]3NC(=O)[C@H](NC(=O)[C@@H]4NC(=O)[C@@H](NC2=O)c2cc(O)cc(c2)Oc2cc1ccc2O)c1ccc(O)c(c1)-c1c(O)cc(O)cc1[C@@H](C(=O)O)NC3=O [TEICOPLANIN AGLYCON] | 1 µg/mL (≈ 0.834 µM) | 0.25 µg/mL (≈ 0.209 µM) | > 128 µg/mL | 0.13 µg/mL (≈ 0.108 µM) | > 128 µg/mL | 0.13 µg/mL (≈ 0.108 µM) | 0.25 µg/mL (≈ 0.209 µM) | 1 µg/mL (≈ 0.834 µM)
